ChEMBL document CHEMBL5058577, “EUbOPEN Chemogenomics Library 2 (Multiplex)” (2022)

Test system: U2OS
Test: Multiplex assay against U2OS
Format: toxicity, cell-based
Conditions: human
Summary of the method: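 Compound was added to live cells that had been stained at seeding with Hoechst33342, BioTracker Green Microtubule Cytoskeleton Dye, MitoTracker Red and Annexin V Alexa Fluor 680, and imaging followed on a CQ1 microscope at 37°C and 5% CO2. CellPathfinder machine-learning gating divided cells into Hoechst high-intensity objects or normal cells, normal cells into healthy, pyknosed or fragmented nuclei, and pyknosed cells into mitotic or apoptotic. Tubulin, mitochondrial-mass and membrane-permeability phenotypes are per cents of healthy-nucleus cells.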

[1] = 12 h, 1 µM, compound concentration 1 uM, replicate 1
[2] = 12 h, 1 µM, compound concentration 1 uM, replicate 2
[3] = 12 h, 10 µM, compound concentration 10 uM, replicate 1
[4] = 12 h, 10 µM, compound concentration 10 uM, replicate 2
[5] = 24 h, 1 µM, compound concentration 1 uM, replicate 1
[6] = 24 h, 1 µM, compound concentration 1 uM, replicate 2
[7] = 24 h, 10 µM, compound concentration 10 uM, replicate 1
[8] = 24 h, 10 µM, compound concentration 10 uM, replicate 2
[9] = 48 h, 1 µM, compound concentration 1 uM, replicate 1
[10] = 48 h, 1 µM, compound concentration 1 uM, replicate 2
[11] = 48 h, 10 µM, compound concentration 10 uM, replicate 1
[12] = 48 h, 10 µM, compound concentration 10 uM, replicate 2

SMILES: Cc1ccc(F)cc1C(=O)Nc1ccc(C(=O)N2Cc3cccn3Cc3ccccc32)c(Cl)c1 [LIXIVAPTAN]
- Population Apoptotic (%) [1]: 69%
- Population Fragmented Nuclei (%) [1]: 32%
- Population Healthy Nuclei (%) [1]: 55%
- Population Hoechst High Intensity Objects (%) [1]: 3%
- Population Membrane Permeable-Phenotype (%) [1]: 9%
- Population Mitochondria Different-Phenotype (%) [1]: 9%
- Population Mitotic Cells (%) [1]: 30%
- Population Normal (%) [1]: 96%
- Population Pyknosed Nuclei (%) [1]: 11%
- Population Tubulin-Different-Phenotype (%) [1]: 7%
- Total Cell Count [1]: 230
- Population Apoptotic (%) [2]: 84%
- Population Fragmented Nuclei (%) [2]: 8%
- Population Healthy Nuclei (%) [2]: 82%
- Population Membrane Permeable-Phenotype (%) [2]: 14%
- Population Mitochondria Different-Phenotype (%) [2]: 10%
- Population Mitotic Cells (%) [2]: 15%
- Population Pyknosed Nuclei (%) [2]: 8%
- Population Tubulin-Different-Phenotype (%) [2]: 11%
- Total Cell Count [2]: 150
- Population Apoptotic (%) [3]: 59%
- Population Fragmented Nuclei (%) [3]: 34%
- Population Healthy Nuclei (%) [3]: 49%
- Population Hoechst High Intensity Objects (%) [3]: 5%
- Population Membrane Permeable-Phenotype (%) [3]: 79%
- Population Mitochondria Different-Phenotype (%) [3]: 42%
- Population Mitotic Cells (%) [3]: 40%
- Population Normal (%) [3]: 94%
- Population Pyknosed Nuclei (%) [3]: 16%
- Population Tubulin-Different-Phenotype (%) [3]: 85%
- Total Cell Count [3]: 203
- Population Apoptotic (%) [4]: 47%
- Population Fragmented Nuclei (%) [4]: 13%
- Population Healthy Nuclei (%) [4]: 69%
- Population Membrane Permeable-Phenotype (%) [4]: 63%
- Population Mitochondria Different-Phenotype (%) [4]: 55%
- Population Mitotic Cells (%) [4]: 52%
- Population Tubulin-Different-Phenotype (%) [4]: 77%
- Total Cell Count [4]: 119
- Population Apoptotic (%) [5]: 86%
- Population Fragmented Nuclei (%) [5]: 26%
- Population Healthy Nuclei (%) [5]: 64%
- Population Hoechst High Intensity Objects (%) [5]: 1%
- Population Membrane Permeable-Phenotype (%) [5]: 9%
- Population Mitochondria Different-Phenotype (%) [5]: 9%
- Population Mitotic Cells (%) [5]: 13%
- Population Normal (%) [5]: 98%
- Population Pyknosed Nuclei (%) [5]: 8%
- Population Tubulin-Different-Phenotype (%) [5]: 4%
- Total Cell Count [5]: 257
- Population Apoptotic (%) [6]: 57%
- Population Fragmented Nuclei (%) [6]: 14%
- Population Healthy Nuclei (%) [6]: 81%
- Population Hoechst High Intensity Objects (%) [6]: 4%
- Population Membrane Permeable-Phenotype (%) [6]: 11%
- Population Mitochondria Different-Phenotype (%) [6]: 13%
- Population Mitotic Cells (%) [6]: 42%
- Population Normal (%) [6]: 95%
- Population Pyknosed Nuclei (%) [6]: 4%
- Population Tubulin-Different-Phenotype (%) [6]: 7%
- Total Cell Count [6]: 171
- Population Apoptotic (%) [7]: 59%
- Population Fragmented Nuclei (%) [7]: 30%
- Population Healthy Nuclei (%) [7]: 50%
- Population Hoechst High Intensity Objects (%) [7]: 4%
- Population Membrane Permeable-Phenotype (%) [7]: 65%
- Population Mitochondria Different-Phenotype (%) [7]: 63%
- Population Mitotic Cells (%) [7]: 40%
- Population Normal (%) [7]: 95%
- Population Pyknosed Nuclei (%) [7]: 18%
- Population Tubulin-Different-Phenotype (%) [7]: 75%
- Total Cell Count [7]: 207
- Population Apoptotic (%) [8]: 66%
- Population Fragmented Nuclei (%) [8]: 14%
- Population Healthy Nuclei (%) [8]: 67%
- Population Membrane Permeable-Phenotype (%) [8]: 54%
- Population Mitochondria Different-Phenotype (%) [8]: 67%
- Population Mitotic Cells (%) [8]: 33%
- Population Tubulin-Different-Phenotype (%) [8]: 66%
- Total Cell Count [8]: 119
- Population Apoptotic (%) [9]: 87%
- Population Fragmented Nuclei (%) [9]: 24%
- Population Healthy Nuclei (%) [9]: 64%
- Population Hoechst High Intensity Objects (%) [9]: 1%
- Population Membrane Permeable-Phenotype (%) [9]: 9%
- Population Mitochondria Different-Phenotype (%) [9]: 6%
- Population Mitotic Cells (%) [9]: 12%
- Population Normal (%) [9]: 98%
- Population Pyknosed Nuclei (%) [9]: 11%
- Population Tubulin-Different-Phenotype (%) [9]: 5%
- Total Cell Count [9]: 378
- Population Apoptotic (%) [10]: 95%
- Population Fragmented Nuclei (%) [10]: 10%
- Population Healthy Nuclei (%) [10]: 79%
- Population Hoechst High Intensity Objects (%) [10]: 3%
- Population Membrane Permeable-Phenotype (%) [10]: 13%
- Population Mitochondria Different-Phenotype (%) [10]: 11%
- Population Mitotic Cells (%) [10]: 5%
- Population Normal (%) [10]: 96%
- Population Pyknosed Nuclei (%) [10]: 10%
- Total Cell Count [10]: 206
- Population Apoptotic (%) [11]: 75%
- Population Fragmented Nuclei (%) [11]: 32%
- Population Healthy Nuclei (%) [11]: 37%
- Population Hoechst High Intensity Objects (%) [11]: 5%
- Population Membrane Permeable-Phenotype (%) [11]: 49%
- Population Mitochondria Different-Phenotype (%) [11]: 40%
- Population Mitotic Cells (%) [11]: 25%
- Population Normal (%) [11]: 94%
- Population Pyknosed Nuclei (%) [11]: 29%
- Population Tubulin-Different-Phenotype (%) [11]: 44%
- Total Cell Count [11]: 232
- Population Apoptotic (%) [12]: 92%
- Population Fragmented Nuclei (%) [12]: 18%
- Population Healthy Nuclei (%) [12]: 58%
- Population Hoechst High Intensity Objects (%) [12]: 12%
- Population Membrane Permeable-Phenotype (%) [12]: 60%
- Population Mitochondria Different-Phenotype (%) [12]: 52%
- Population Mitotic Cells (%) [12]: 7%
- Population Normal (%) [12]: 87%
- Population Pyknosed Nuclei (%) [12]: 23%
- Population Tubulin-Different-Phenotype (%) [12]: 57%
- Total Cell Count [12]: 137
